ChEMBL document CHEMBL1955830, “Substituted azaquinazolinones as modulators of GHSr-1a for the treatment of type II diabetes and obesity” (Bioorg Med Chem Lett, 2012)

Legend:
[1] = target: T1, Muscarinic acetylcholine receptor M1 (Homo sapiens) (UniProt P11229); assay: Inhibition of muscarinic M1 receptor at 10 uM
T1 sequence (whole entry): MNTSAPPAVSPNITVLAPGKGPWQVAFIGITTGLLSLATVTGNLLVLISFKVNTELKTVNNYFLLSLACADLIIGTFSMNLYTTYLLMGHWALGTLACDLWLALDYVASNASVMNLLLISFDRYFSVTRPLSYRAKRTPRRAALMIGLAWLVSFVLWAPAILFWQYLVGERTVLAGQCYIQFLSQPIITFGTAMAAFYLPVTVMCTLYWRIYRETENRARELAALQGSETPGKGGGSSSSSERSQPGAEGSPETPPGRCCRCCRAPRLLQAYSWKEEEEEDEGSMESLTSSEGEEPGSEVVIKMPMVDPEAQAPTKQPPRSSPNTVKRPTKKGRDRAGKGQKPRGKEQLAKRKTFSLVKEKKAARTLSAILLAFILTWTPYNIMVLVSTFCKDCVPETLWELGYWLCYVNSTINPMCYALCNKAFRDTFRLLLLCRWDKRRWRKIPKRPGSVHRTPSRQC

[2] = target: 5-hydroxytryptamine receptor 2B (Homo sapiens) (UniProt P41595); assay: Inhibition of 5-HT2B at 10 uM
Sequence of 5-hydroxytryptamine receptor 2B (Homo sapiens) (P41595 whole entry): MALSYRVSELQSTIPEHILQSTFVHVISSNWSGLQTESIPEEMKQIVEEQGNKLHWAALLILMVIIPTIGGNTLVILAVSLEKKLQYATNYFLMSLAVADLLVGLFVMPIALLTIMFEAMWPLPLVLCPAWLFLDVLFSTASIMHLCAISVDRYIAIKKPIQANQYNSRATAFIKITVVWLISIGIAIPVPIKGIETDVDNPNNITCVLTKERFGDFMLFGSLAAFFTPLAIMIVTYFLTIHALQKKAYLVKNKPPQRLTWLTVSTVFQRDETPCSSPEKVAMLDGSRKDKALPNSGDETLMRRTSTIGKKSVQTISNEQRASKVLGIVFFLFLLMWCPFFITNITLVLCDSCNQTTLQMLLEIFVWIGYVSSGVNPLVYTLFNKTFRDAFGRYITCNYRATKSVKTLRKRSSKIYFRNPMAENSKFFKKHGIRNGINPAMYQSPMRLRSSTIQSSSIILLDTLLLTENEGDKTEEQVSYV

[3] = target: Growth hormone secretagogue receptor type 1 (Homo sapiens, UniProt Q92847); assay: Displacement of [125I]-Ghrelin from human GHSR membranes overexpressing GSH-R1a by scintillation counting
Sequence of Growth hormone secretagogue receptor type 1 (Q92847 whole entry): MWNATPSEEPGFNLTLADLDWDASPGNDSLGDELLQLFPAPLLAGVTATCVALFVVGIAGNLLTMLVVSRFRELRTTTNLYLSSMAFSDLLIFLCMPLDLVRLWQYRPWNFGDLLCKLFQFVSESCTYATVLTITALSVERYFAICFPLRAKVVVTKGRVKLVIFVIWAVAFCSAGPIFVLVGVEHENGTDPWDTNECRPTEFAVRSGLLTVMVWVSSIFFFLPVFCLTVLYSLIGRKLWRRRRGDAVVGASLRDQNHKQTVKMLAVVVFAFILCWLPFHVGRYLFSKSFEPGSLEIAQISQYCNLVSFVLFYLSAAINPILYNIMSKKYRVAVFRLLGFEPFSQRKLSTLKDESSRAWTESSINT
Outline: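 Binding affinity (Ki) at GHS-R1a was measured by 125I-ghrelin displacement using commercial human GHS-R1a membranes.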

[4] = Antagonist activity at mouse GSH-R1a receptor expressed in HEK293 cells assessed as inhibition of ghrelin-induced calcium mobilization after 5 mins by FLIPR assay; type: functional, cell-based; details: HEK293, 5 min
Outline: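 Functional antagonism was measured as IC50 in a FLIPR Ca2+ mobilisation assay.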

[5] = target: T2, Muscarinic acetylcholine receptor M2 (Homo sapiens) (UniProt P08172); assay: Inhibition of muscarinic M2 receptor at 10 uM
T2 sequence (whole entry): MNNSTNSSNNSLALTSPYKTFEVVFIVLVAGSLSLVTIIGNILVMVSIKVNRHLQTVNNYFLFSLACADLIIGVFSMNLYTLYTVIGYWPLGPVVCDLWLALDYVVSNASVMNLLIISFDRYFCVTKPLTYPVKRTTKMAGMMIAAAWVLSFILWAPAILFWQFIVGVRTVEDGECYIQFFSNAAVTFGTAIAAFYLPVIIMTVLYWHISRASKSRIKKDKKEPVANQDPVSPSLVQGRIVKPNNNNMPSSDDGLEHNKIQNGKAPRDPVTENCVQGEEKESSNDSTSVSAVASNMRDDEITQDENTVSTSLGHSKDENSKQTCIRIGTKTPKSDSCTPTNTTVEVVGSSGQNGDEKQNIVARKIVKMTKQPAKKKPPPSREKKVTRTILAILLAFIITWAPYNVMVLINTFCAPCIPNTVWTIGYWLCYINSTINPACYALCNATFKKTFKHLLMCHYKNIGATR

[6] = target: Voltage-gated inwardly rectifying potassium channel KCNH2 (Homo sapiens, UniProt Q12809); assay: Inhibition of human Erg by patch clamp assay; details: for pIC50: human
Sequence of Voltage-gated inwardly rectifying potassium channel KCNH2 (Q12809 whole entry): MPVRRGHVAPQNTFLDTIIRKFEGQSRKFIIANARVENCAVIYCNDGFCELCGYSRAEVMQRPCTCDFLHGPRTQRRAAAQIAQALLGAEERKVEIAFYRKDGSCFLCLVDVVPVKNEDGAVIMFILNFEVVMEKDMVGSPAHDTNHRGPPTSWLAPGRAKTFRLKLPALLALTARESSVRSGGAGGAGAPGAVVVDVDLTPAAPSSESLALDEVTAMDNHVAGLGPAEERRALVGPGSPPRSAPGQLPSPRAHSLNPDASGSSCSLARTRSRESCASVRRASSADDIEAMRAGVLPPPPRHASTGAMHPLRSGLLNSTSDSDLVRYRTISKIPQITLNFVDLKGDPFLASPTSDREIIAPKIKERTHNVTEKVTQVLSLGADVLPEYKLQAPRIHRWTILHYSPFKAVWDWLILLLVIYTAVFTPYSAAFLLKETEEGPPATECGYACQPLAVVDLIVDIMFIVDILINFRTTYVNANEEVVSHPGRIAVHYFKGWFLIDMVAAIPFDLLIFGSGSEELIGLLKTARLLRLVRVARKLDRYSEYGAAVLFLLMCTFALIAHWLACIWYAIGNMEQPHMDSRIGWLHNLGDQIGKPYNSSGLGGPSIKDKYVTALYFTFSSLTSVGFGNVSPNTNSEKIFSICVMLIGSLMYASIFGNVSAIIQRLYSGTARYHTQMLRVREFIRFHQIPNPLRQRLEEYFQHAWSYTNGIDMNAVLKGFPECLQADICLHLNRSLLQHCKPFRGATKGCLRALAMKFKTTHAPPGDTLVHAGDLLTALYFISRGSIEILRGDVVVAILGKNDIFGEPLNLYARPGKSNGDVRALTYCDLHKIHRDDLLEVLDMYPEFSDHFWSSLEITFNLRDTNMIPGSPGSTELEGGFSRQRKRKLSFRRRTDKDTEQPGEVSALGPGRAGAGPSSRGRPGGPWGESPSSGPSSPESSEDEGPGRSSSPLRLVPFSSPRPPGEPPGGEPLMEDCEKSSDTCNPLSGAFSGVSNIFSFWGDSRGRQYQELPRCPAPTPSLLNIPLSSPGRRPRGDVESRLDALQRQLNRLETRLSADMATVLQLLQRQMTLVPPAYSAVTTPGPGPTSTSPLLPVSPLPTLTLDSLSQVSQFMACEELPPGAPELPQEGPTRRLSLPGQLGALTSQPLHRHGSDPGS

[7] = AUC in Sprague-Dawley rat at 1 mg/kg, iv; type: ADME, organism-based; set-up: dose 1 mg/kg, route intravenous; details: plasma
Outline: (§1)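 Male Sprague-Dawley rats were dosed with compound formulated in 20% trappsol in water for injection as the vehicle.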

Rattus norvegicus = assay: Clearance in Sprague-Dawley rat at 1 mg/kg, iv; type: ADME, organism-based; set-up: dose 1 mg/kg, route intravenous; details: in vivo; outline: as §1
[8] = AUC in Sprague-Dawley rat at 3 mg/kg, po; type: ADME, organism-based; set-up: dose 3 mg/kg, route oral; details: plasma; outline: as §1
[9] = Oral bioavailability in Sprague-Dawley rat at 1 mg/kg; type: ADME, organism-based; details: in vivo, 3 mg/kg, in the assay text read “3 mg/kg” for “1 mg/kg”; outline: as §1
[10] = Half life in Sprague-Dawley rat at 1 mg/kg, iv; type: ADME, organism-based; set-up: dose 1 mg/kg, route intravenous; details: in vivo; outline: as §1
[11] = Volume of distribution at steady state in Sprague-Dawley rat at 1 mg/kg, iv; type: ADME, organism-based; set-up: dose 1 mg/kg, route intravenous; details: in vivo, read-out: Vdss; outline: as §1
hERG (KCNH2) = hERG (KCNH2) (Homo sapiens, UniProt Q12809); assay: in vitro
Sequence of hERG (KCNH2) (Q12809 whole entry): as above

Row | SMILES | Ki [3] | IC50 [4] | other results
1 | Cc1nc2ccc(Oc3ccc(F)cc3)cc2c(=O)n1C[C@H]1CCCN(C(C)C)C1 | 1 nM | 141 nM | inhibition [1]: > 50%; inhibition [2]: > 50%; inhibition [5]: > 50%
2 | Cc1nc2ncc(Oc3ccc4ncsc4c3)nc2c(=O)n1C[C@H]1CCCN(C(C)C)C1 | 0.26 nM | 5.7 nM | –
3 | Nc1nc(N)c(-c2ccc(NC(=O)C3CC3)cc2)c(COCc2ccccc2)n1 | – | 188 nM | –
4 | Cc1nc2ncc(Oc3ccc4c(c3)ncn4C)nc2c(=O)n1C[C@H]1CCCN(C(C)C)C1 | 5 nM | 51.8 nM | –
5 | Cc1nc2cnc(Oc3ccc4c(c3)OCO4)cc2c(=O)n1C[C@H]1CCCN(C(C)C)C1 | 0.3 nM | 86.5 nM | –
6 | Cc1nc2ncc(Oc3ccc4c(c3)OCO4)nc2c(=O)n1C[C@H]1CCCN(C(C)C)C1 | 1.5 nM | 16.5 nM | –
7 | Cc1nc2ncc(Oc3ccc(Br)cc3F)cc2c(=O)n1C[C@H]1CCCN(C(C)C)C1 | 0.16 nM | 26 nM | IC50 [6]: 1300 nM
8 | Cc1nc2ncc(Oc3ccc(Cl)cc3F)nc2c(=O)n1C[C@H]1CCCN(C(C)C)C1 | 0.6 nM | 102 nM | –
9 | Cc1nc2ccc(Oc3ccc(Cl)cc3F)nc2c(=O)n1C[C@H]1CCCN(C(C)C)C1 | 0.2 nM | 2 nM | AUC [7]: 695 ng·h/mL; clearance (Rattus norvegicus): 24 mL/min/kg; AUC [8]: 736 ng·h/mL; bioavailability [9]: 35%; half-life [10]: 4.71 h; Vd [11]: 6.64 L/kg
10 | Cc1nc2ccc(Oc3ccc4c(c3)OCO4)nc2c(=O)n1C[C@H]1CCCN(C(C)C)C1 | 0.9 nM | 19.2 nM | –
11 | Cc1nc2ccc(Oc3ccc(F)c4cccnc34)nc2c(=O)n1C[C@H]1CCCN(C(C)C)C1 | 2.6 nM | 131 nM | IC50 [6]: 130 nM
12 | Cc1nc2cnc(Oc3cccc4cccnc34)cc2c(=O)n1C[C@H]1CCCN(C(C)C)C1 | – | – | IC50 [6]: 25100 nM; pIC50 [6]: 4.6
13 | Cc1nc2ncc(Oc3ccc(F)c4cccnc34)nc2c(=O)n1C[C@H]1CCCN(C(C)C)C1 | 1.9 nM | 142 nM | IC50 [6]: > 33000 nM
14 | COc1ccc(Cn2c(CCc3c[nH]c4ccccc34)nnc2[C@@H](Cc2c[nH]c3ccccc23)NC(=O)[C@@H]2CCCN2)c(OC)c1 | – | 5.6 nM | –
15 | Cc1nc2cnc(Oc3ccc(F)cc3)cc2c(=O)n1C[C@H]1CCCN(C(C)C)C1 | 3.4 nM | 399 nM | –
16 | Cc1nc2cnc(Oc3ccc(Cl)cc3F)cc2c(=O)n1C[C@H]1CCCN(C(C)C)C1 | 0.2 nM | 146 nM | selectivity ratio (hERG (KCNH2)): 10; IC50 [6]: 130 nM; pIC50 [6]: 6.89
17 | Cc1nc2cnc(Oc3ccc(F)c4cccnc34)cc2c(=O)n1C[C@H]1CCCN(C(C)C)C1 | 6.6 nM | 1440 nM | IC50 [6]: 9400 nM
18 | Cc1nc2ncc(Oc3ccc(F)cc3)nc2c(=O)n1C[C@H]1CCCN(C(C)C)C1 | 3.1 nM | 587 nM | AUC [7]: 1170 ng·h/mL; clearance (Rattus norvegicus): 13 mL/min/kg; AUC [8]: 1170 ng·h/mL; bioavailability [9]: 33%; half-life [10]: 3.01 h; Vd [11]: 2.87 L/kg
19 | Cc1nc2ccc(Oc3ccc(F)cc3)nc2c(=O)n1C[C@H]1CCCN(C(C)C)C1 | 2 nM | 185 nM | AUC [7]: 523 ng·h/mL; clearance (Rattus norvegicus): 32 mL/min/kg; AUC [8]: 941 ng·h/mL; bioavailability [9]: 60%; half-life [10]: 7.16 h; Vd [11]: 11.9 L/kg
20 | Cc1nc2cnc(Oc3ccc4ncsc4c3)cc2c(=O)n1C[C@H]1CCCN(C(C)C)C1 | 0.1 nM | 29.2 nM | IC50 [6]: 2400 nM; pIC50 [6]: 5.62
21 | Cc1nc2ccc(Oc3ccc(Br)cc3F)nc2c(=O)n1C[C@H]1CCCN(C(C)C)C1 | 0.01 nM | 2.3 nM | –
22 | Cc1nc2ccc(Oc3ccc4ncsc4c3)nc2c(=O)n1C[C@H]1CCCN(C(C)C)C1 | 0.01 nM | 2.7 nM | –
23 | Cc1nc2ncc(Oc3ccc(-c4ccccc4)cc3)nc2c(=O)n1C[C@H]1CCCN(C(C)C)C1 | 0.27 nM | 80 nM | –
24 | Cc1nc2ccc(Oc3ccc(-c4ccccc4)cc3)nc2c(=O)n1C[C@H]1CCCN(C(C)C)C1 | 0.4 nM | 37.7 nM | –
25 | Cc1nc2cnc(Oc3ccc4c(c3)ncn4C)cc2c(=O)n1C[C@H]1CCCN(C(C)C)C1 | 0.5 nM | 137 nM | –
26 | COc1ccc2cccc(Oc3ccc4nc(C)n(C[C@H]5CCCN(C(C)C)C5)c(=O)c4n3)c2n1 | 3.1 nM | 118 nM | –
27 | Cc1nc2ncc(Oc3ccc(Br)cc3F)nc2c(=O)n1C[C@H]1CCCN(C(C)C)C1 | 0.05 nM | 1.17 nM | –
28 | Cc1nc2ncc(Oc3ccc(F)cc3)cc2c(=O)n1C[C@H]1CCCN(C(C)C)C1 | 6.7 nM | 357 nM | –
29 | Cc1nc2ncc(Oc3ccc(-c4ccccc4)cc3)cc2c(=O)n1C[C@H]1CCCN(C(C)C)C1 | 1.7 nM | 131 nM | –
